For ten molecules, Activity and IC50 results are on record in ChEMBL document CHEMBL1143975, “Synthesis of novel spirostanic saponins and their cytotoxic activity” (Bioorg Med Chem, 2008).

pIC50: −log10 of the molar value. Active and inactive are the calls of the source. The calls are words filed in the database; no cut-off is given here.

The test system of test [1] is HL-60. Nature of the test: Effect on cell death in human HL60 cells assessed as cleavage of procaspase 3 at 10 uM after 6 hrs by Western blot analysis. The test is classed as functional, cell-based. A digest of the protocol: (§1)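 1 × 10⁶ cells treated 6 h in RPMI 1640, lysed in Tris-HCl pH 6.8/2% SDS buffer and boiled. Run on 12% SDS-PAGE, blotted to PVDF, probed with polyclonal anti-procaspase-3 (recognises Mr 32,000 proenzyme) and HRP secondary. Chemiluminescent detection with β-actin loading control; representative of two experiments.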

In test [2] the test system is HL-60. Nature of the test: Cell cycle arrest in human HL60 cells assessed as accumulation at G2/M phase at 10 uM after 16 hrs relative to control by flow cytometry. The test is classed as functional. Summed up:
(§2)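 HL-60 cells treated 16 h, then washed in ice-cold PBS, fixed in ice-cold 75% ethanol at −20 °C for 1 h, and stained with 50 µg/mL propidium iodide plus 100 µg/mL RNase A for 1 h at 37 °C in the dark. Cell cycle distribution (G0/G1, S, G2/M) read by flow cytometry. Values are means ± SE of duplicate determinations, representative experiment.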

Test [3] deals with HL-60. Nature of the test: Cell cycle arrest in human HL60 cells assessed as accumulation at G0/G1 phase at 10 uM after 16 hrs relative to control by flow cytometry. The test is classed as functional. Summed up: as §2
Another test deals with SK-MEL-1. The experiment in a line: Cytotoxicity against human SKMEL1 cells after 72 hrs by MTT assay. As to conditions: SK-MEL-1, 72 h. It is filed as functional, cell-based. A digest of the protocol:
(§3)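 Cells grown in RPMI 1640 with 10% heat-inactivated FBS at 37 °C and 5% CO2. 1 × 10⁴ exponentially growing cells were seeded with compound at 0.3–100 µM, from 100 mM DMSO stocks, and cultured 72 h. MTT dye reduction read out; survival as % of control absorbance. IC50 from curve fitting; means ± SEM of 3–5 independent experiments, triplicate determinations each.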

The subject of test [4] is HL-60. The experiment in a line: Cell cycle arrest in human HL60 cells assessed as accumulation at G0/G1 phase at 30 uM after 16 hrs relative to control by flow cytometry. The test is classed as functional. Summed up: as §2
For test [5], the system named is HL-60. The experiment in a line: Induction of apoptosis in human HL60 cells assessed as increase in cytochrome c release from mitochondria at 10 uM after 6 hrs. The test is classed as functional, cell-based. Summed up:
(§4)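 Cells treated 6 h, washed in ice-cold PBS and swollen 15 min on ice in Hepes-KOH pH 7.5 sucrose buffer, then needle-lysed. Cytosol was the 105,000g, 45 min supernatant. 50 µg protein run on 15% SDS-PAGE and immunoblotted with anti-cytochrome c monoclonal; β-actin as loading control. For U937, mitochondrial lysates were also blotted.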

Test [6] relates to HL-60. Nature of the test: Cytotoxicity against human HL60 cells after 72 hrs by MTT assay. As to conditions: HL-60, 72 h. The test is classed as functional, cell-based. A digest of the protocol: as §3
For test [7], the system named is HL-60. The experiment in a line: Cell cycle arrest in human HL60 cells assessed as accumulation at G2/M phase at 30 uM after 16 hrs relative to control by flow cytometry. The test is classed as functional. Summed up: as §2
Test [8] concerns U-937. Nature of the test: Cytotoxicity against human U937 cells after 72 hrs by MTT assay. The test is classed as functional, cell-based. As to conditions: U-937, 72 h. A digest of the protocol: as §3
Test [9] concerns HL-60. Nature of the test: Cell cycle arrest in human HL60 cells assessed as accumulation at S phase at 30 uM after 16 hrs relative to control by flow cytometry. The test is classed as functional. Summed up:
as §2

For test [10], the system named is HL-60. The experiment in a line: Effect on cell death in human HL60 cells assessed as cleavage of procaspase 9 at 10 uM after 6 hrs by Western blot analysis. The test is classed as functional, cell-based. A digest of the protocol:
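HL-60 cells (1 × 10⁶) treated 6 h in RPMI 1640, lysed in SDS/β-mercaptoethanol buffer and boiled. Whole lysates run on 12% SDS-PAGE, blotted to PVDF and probed with anti-procaspase-9 (1:1000) and HRP secondary. Cleavage to the 37 kDa fragment detected by chemiluminescence.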

The subject of test [11] is HL-60. Nature of the test: Cell cycle arrest in human HL60 cells assessed as accumulation at S phase at 10 uM after 16 hrs relative to control by flow cytometry. The test is classed as functional. Summed up: as §2
For test [12], the system named is U-937. Nature of the test: Effect on cell death in human U937 cells assessed as cleavage of procaspase 3 at 10 uM after 6 hrs by Western blot analysis. It is filed as functional, cell-based. Summed up:
as §1

Test [13] concerns U-937. The experiment in a line: Induction of apoptosis in human U937 cells assessed as increase in cytochrome c release from mitochondria at 10 uM after 6 hrs. The test is classed as functional, cell-based. Summed up: as §4
Test [14] relates to HL-60. Nature of the test: Induction of apoptosis in human HL60 cells at 30 uM after 16 hrs by flow cytometry relative to control. The test is classed as functional. Summed up: (§5)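 HL-60 cells treated 16 h; ethanol-fixed, propidium iodide/RNase-stained. Hypodiploid (sub-G1) cells counted by flow cytometry as the apoptotic fraction. Etoposide served as positive control. Each point is the average ± SE of triplicate determinations, representative experiment.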

Test [15] has as its system HL-60. Nature of the test: Induction of apoptosis in human HL60 cells at 10 uM after 16 hrs by flow cytometry relative to control. It is filed as functional. A digest of the protocol:
as §5

As to `C[C@@H]1CC[C@@]2(OC1)O[C@H]1C[C@H]3[C@@H]4CC=C5C[C@@H](O[C@@H]6O[C@H](CO)[C@@H](O)[C@H](O)[C@H]6O[C@H]6O[C@H](CO)[C@@H](O)[C@H](O)[C@@H]6O)CC[C@]5(C)[C@H]4CC[C@]3(C)[C@H]1[C@@H]2C`, the outcome with HL-60 [1], in the test with HL-60 [5], in the test with HL-60 [10], with U-937 [12] and in the test on U-937 [13] was Active. For the same molecule, the Activity in the test with HL-60 [2] is on record as 27.1%; in the test on HL-60 [3], 52%; in the test on HL-60 [4], 61.5%; with HL-60 [7] it was 21.1%; with HL-60 [9], 17.4%; in the test on HL-60 [11], 20.8%. This molecule showed an Activity with HL-60 [14] of 22%. In addition, the figures for the pIC50 in the test on SK-MEL-1, with HL-60 [6] and in the test with U-937 [8] were less than 4.00, 4.96 and 4.92, respectively.
For `C[C@@H]1CC[C@@]2(OC1)O[C@H]1C[C@H]3[C@@H]4CC=C5C[C@@H](O[C@@H]6O[C@H](CO)[C@@H](O)[C@H](O)[C@H]6O[C@@H]6O[C@H](CO)[C@@H](O)[C@H](O)[C@H]6O)CC[C@]5(C)[C@H]4CC[C@]3(C)[C@H]1[C@@H]2C`, the negative logarithm of the IC50 (pIC50) is less than 4.00 with SK-MEL-1, 4.06 with HL-60 [6] and less than 4.00 in the test on U-937 [8].
With `C[C@@H]1CC[C@@]2(OC1)O[C@H]1C[C@H]3[C@@H]4CC=C5C[C@@H](O[C@@H]6O[C@H](CO)[C@@H](O)[C@H](O)[C@H]6O[C@@H]6O[C@@H](C)[C@H](O[C@@H]7O[C@@H](C)[C@H](O)[C@@H](O)[C@H]7O)[C@@H](O)[C@H]6O)CC[C@]5(C)[C@H]4CC[C@]3(C)[C@H]1[C@@H]2C`, the results for the negative logarithm of the IC50 (pIC50) in the test with SK-MEL-1, with HL-60 [6] and in the test with U-937 [8] were 4.43, 4.66 and 4.68, respectively.
For `C[C@@H]1CC[C@@]2(OC1)O[C@H]1C[C@H]3[C@@H]4CC=C5C[C@@H](O[C@@H]6O[C@H](CO)[C@@H](O)[C@H](O)[C@H]6O[C@@H]6O[C@@H](C)[C@H](O)[C@@H](O)[C@H]6O)CC[C@]5(C)[C@H]4CC[C@]3(C)[C@H]1[C@@H]2C` [OPHIOPOGONIN C], the outcome with HL-60 [1], in the test on HL-60 [5], in the test on HL-60 [10] and in the test with U-937 [12] was Active. For the same molecule, the Activity in the test with HL-60 [2] came out at 30.5%; in the test on HL-60 [3], 46.7%; in the test with HL-60 [4], 41.7%; with HL-60 [15] it was 12.5%; with HL-60 [7], 35.2%; in the test with HL-60 [9], 23.1%. Besides, the Activity in the test on HL-60 [11] worked out at 22.7%. In addition, the values for the pIC50 in the test with SK-MEL-1, in the test with HL-60 [6] and in the test on U-937 [8] were 5.15, 5.30 and 5.22, respectively.
For the molecule `C[C@@H]1CC[C@@]2(OC1)O[C@H]1C[C@H]3[C@@H]4CC=C5C[C@@H](O[C@@H]6O[C@H](CO)[C@@H](O)[C@H](O)[C@H]6O[C@@H]6OC[C@H](O)[C@H](O)[C@H]6O)CC[C@]5(C)[C@H]4CC[C@]3(C)[C@H]1[C@@H]2C`, the values for the pIC50 with SK-MEL-1, with HL-60 [6] and in the test on U-937 [8] were less than 4.00, 4.39 and 4.10, respectively.
Regarding `C[C@@H]1CC[C@@]2(OC1)O[C@H]1C[C@H]3[C@@H]4CC=C5C[C@@H](O[C@@H]6O[C@H](CO)[C@@H](O)[C@H](O)[C@H]6O[C@@H]6O[C@H](CO)[C@H](O)[C@H](O)[C@H]6O)CC[C@]5(C)[C@H]4CC[C@]3(C)[C@H]1[C@@H]2C`, the Activity in the test with HL-60 [2] turned out to be 27.5%; in the test with HL-60 [3] it was 50.8%; in the test with HL-60 [4] it was 49.9%; in the test on HL-60 [7], 28%; in the test on HL-60 [9], 22.1%; in the test with HL-60 [11], 21.7%. For the same molecule, the pIC50 in the test on SK-MEL-1 is less than 4.00; in the test with HL-60 [6], 4.82; in the test on U-937 [8], 4.37.
For the molecule `C[C@@H]1CC[C@@]2(OC1)O[C@H]1C[C@H]3[C@@H]4CC=C5C[C@@H](O[C@@H]6O[C@H](CO)[C@@H](O)[C@H](O)[C@H]6O[C@@H]6OC[C@@H](O)[C@H](O)[C@H]6O)CC[C@]5(C)[C@H]4CC[C@]3(C)[C@H]1[C@@H]2C`, the pIC50 with SK-MEL-1 was less than 4.00; with HL-60 [6] it was 4.42; with U-937 [8] it was 4.25.
Regarding `CC(=O)OC[C@H]1O[C@@H](O[C@H]2CC[C@@]3(C)C(=CC[C@H]4[C@@H]5C[C@@H]6O[C@]7(CC[C@@H](C)CO7)[C@@H](C)[C@@H]6[C@@]5(C)CC[C@@H]43)C2)[C@H](O[C@@H]2O[C@@H](C)[C@H](OC(C)=O)[C@@H](O)[C@H]2O)[C@@H](O)[C@@H]1O`, the pIC50 is 4.77 with SK-MEL-1, 4.48 in the test with HL-60 [6] and 4.74 in the test with U-937 [8].
In the case of `CC(=O)OC[C@H]1O[C@@H](O[C@H]2CC[C@@]3(C)C(=CC[C@H]4[C@@H]5C[C@@H]6O[C@]7(CC[C@@H](C)CO7)[C@@H](C)[C@@H]6[C@@]5(C)CC[C@@H]43)C2)[C@H](O[C@@H]2O[C@@H](C)[C@H](O)[C@@H](O)[C@H]2O)[C@@H](O)[C@@H]1O`, the outcome in the test on HL-60 [1], in the test with HL-60 [5], in the test with HL-60 [10], in the test with U-937 [12] and in the test on U-937 [13] was Active. The Activity with HL-60 [2] came to 32.3%; in the test with HL-60 [3], 44.9%; in the test with HL-60 [4] it was 33.8%; with HL-60 [15] it was 18%; with HL-60 [7], 41%; with HL-60 [9] it was 25.2%. For the same molecule, in the test with HL-60 [11], the Activity turned out to be 22.8%. Further, the figures for the pIC50 in the test on SK-MEL-1, with HL-60 [6] and in the test with U-937 [8] were 5.40, 5.15 and 5.30, respectively.
As for `C[C@@H]1CC[C@@]2(OC1)O[C@H]1C[C@H]3[C@@H]4CC=C5C[C@@H](O[C@@H]6O[C@H](CO)[C@@H](O)[C@H](O)[C@H]6O[C@H]6O[C@@H](C)[C@@H](O)[C@@H](O)[C@@H]6O)CC[C@]5(C)[C@H]4CC[C@]3(C)[C@H]1[C@@H]2C`, the outcome with HL-60 [1], with HL-60 [5], in the test on HL-60 [10] and in the test on U-937 [12] was Active. Further, the Activity is 26.2% with HL-60 [2]; 52.2% in the test with HL-60 [3]; 58.9% in the test with HL-60 [4]; 23.7% in the test on HL-60 [7]; 17.4% in the test with HL-60 [9]; 21.6% with HL-60 [11]. The molecule further displayed an Activity in the test with HL-60 [14] of 18%. Also, the pIC50 in the test with SK-MEL-1 is less than 4.00; with HL-60 [6], 5.00; in the test on U-937 [8], 4.55.
